Measles CPE – compounds protecting cells from measles virus cytopathic effect, primary screen, measles RdRp inhibitor project, single point, MLSMR library, absorbance; Measles virus-infected cells, CPE protection; protection (pct of control), % at 4 µM; actives 1.5% (n = 140,000); AID 841, 2007; in the data active means protection mostly above about 24%, no sharp cut-off; inactive means mostly below about 26%
WT yeast gro inh – growth inhibition of WT strain, primary screen, mitochondrial fusion inhibitor project, WT and mutant strains, chemical genetic; mitochondrial fusion phenotypic screen; inhibition, % at 10 µM; actives 2.1% (n = 190,000); AID 1362, 2008; in the data active means inhibition above about 58%; tested in S. cerevisiae
DAT uptake mod – changed hDAT dopamine uptake under cocaine IC80, either direction, primary screen, cocaine antagonist project, cell-based, LLC-PK1 hDAT, [14C]-dopamine uptake, MLSMR; AID 449768, 2010; Sodium-dependent dopamine transporter (Homo sapiens), Q01959; B-score at 10 µM; actives 1.3% (n = 110,000); LLC-PK1 hDAT cells, [14C]-dopamine uptake with cocaine IC80; actives deviate in either direction;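 active means Z score or B-score, a plate-position-corrected score, falls beyond the plate's 99.7% confidence bounds, in either direction; inactive means both scores lie inside the 99.7% bounds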;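 further: scored against the spread of the other compound wells on the same plate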
Target sequence (Q01959 whole entry, looked up): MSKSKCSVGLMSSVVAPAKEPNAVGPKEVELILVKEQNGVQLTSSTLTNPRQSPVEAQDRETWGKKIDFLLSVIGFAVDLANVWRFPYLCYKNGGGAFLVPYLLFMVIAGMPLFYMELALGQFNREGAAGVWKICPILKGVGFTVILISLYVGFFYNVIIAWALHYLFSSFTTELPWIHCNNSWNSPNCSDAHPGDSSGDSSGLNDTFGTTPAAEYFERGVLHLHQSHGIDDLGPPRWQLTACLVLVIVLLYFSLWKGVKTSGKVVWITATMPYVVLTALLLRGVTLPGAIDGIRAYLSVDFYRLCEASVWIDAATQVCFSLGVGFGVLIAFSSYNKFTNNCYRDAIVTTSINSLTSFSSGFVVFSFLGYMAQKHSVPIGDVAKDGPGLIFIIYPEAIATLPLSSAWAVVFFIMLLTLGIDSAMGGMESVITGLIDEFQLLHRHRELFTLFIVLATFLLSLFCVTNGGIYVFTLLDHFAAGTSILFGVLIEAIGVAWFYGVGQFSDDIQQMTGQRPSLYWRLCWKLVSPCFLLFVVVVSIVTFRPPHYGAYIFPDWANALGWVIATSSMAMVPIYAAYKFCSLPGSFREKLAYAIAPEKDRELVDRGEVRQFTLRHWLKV
Yeast growth inh – growth inhibitors of yeast BB579 in restrictive medium, primary screen, yeast lifespan-shortening project, S. cerevisiae. AID 804, 2007. inhibition, % at 10 µM. actives 0.51% (n = 140,000). OD615, 48 h;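 active means inhibition above a set limit, 3 SD over the mean compound inhibition, cut at about 44% in these data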
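Detection: OD615 turbidity measurement; Material: Saccharomyces cerevisiae DeaD strain BB579, replicative lifespan model yeast; Timing: 48 h exposure, 30 °C; Doses: single 10 µM dose; Medium: CSMM-D restrictive synthetic medium containing dextrose (glucose); Controls: amphotericin B at 10 µg/mL as positive control.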
RAM network inh – inhibitors of the yeast RAM network, primary screen, dse1pr::URA3 reporter, 5-FOA selection | S. cerevisiae dse1pr::URA3 reporter, 5-FOA growth OD615, 2 d; analog-sensitive cbk1-as2 kinase mutant strain | inhibition, % at 50 µM | actives 1.8% (n = 190,000);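 active means inhibition above a set limit, 3 SD over mean compound inhibition, cut at about 8.4% in these data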;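 further: 0% = DMSO-only wells with no growth and 100% = 10 µM 1-NA-PP1 full growth; inhibition rescues growth on 5-FOA so higher OD means more RAM inhibition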
Yeast life ext – compounds extending yeast replicative lifespan, primary screen, S. cerevisiae, OD615. S. cerevisiae growth with nicotinamide; deaD strain in restrictive glucose medium. inhibition of the nicotinamide effect, % at 10 µM. actives 0.68% (n = 130,000);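 active means inhibition above a set limit, placed 3 SD over the median of all compounds, cut at about 26% in these data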;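 further: 0% = nicotinamide-treated wells and 100% = cells grown without nicotinamide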
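assay system = DeaD-strain S. cerevisiae | measured by = absorbance at 615 nm | probe or stimulus = nicotinamide 1.5 mM | buffer or medium = CSMM-D glucose medium, restrictive | times = 48 h at 30 °C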
The depositor's hits bear a star; · = no result given. In the library only some 6.1% were active in any assay of this set; here they are far more common.

SMILES	Measles CPE	WT yeast gro inh	DAT uptake mod	Yeast growth inh	RAM network inh	Yeast life ext
CN(C)c1ccnc2sc3c(NCC(O)CO)ncnc3c12 (stereo unspecified)	15	2	·	-12	0	2
CCCn1c(NCc2ccco2)nc2c1c(=O)n(C)c(=O)n2C	8	-22	-0.23	-22	0	·
Cc1nc(CS(=O)c2ccc(Cl)cc2)cc(NCc2ccc(Cl)cc2Cl)n1 (stereo unspecified)	5	59*	2.6*	6	0	-6
O=C1CSC(c2ccc(Cl)cc2Cl)N1c1ccccn1 (stereo unspecified)	6	12	·	-25	2	2
COc1ccc(OCC(O)Cn2cnc(-c3ccc(Br)cc3)c2)cc1 (stereo unspecified)	4	-14	-0.22	-25	4	·
CNCc1ccccc1OCc1ccc(F)cc1	·	-13	·	·	1	·
CCOC(=O)c1c(CN(C)C)n(-c2ccc(C)cc2)c2cc(Br)c(O)cc12	2	-7	·	-6	0	0
Cc1cc(NC(=O)CSc2ccc3nnc(-c4cccnc4)n3n2)no1	44*	-14	0.023	-10	3	0
CCN1CCN(C(c2nnnn2Cc2ccc3c(c2)OCO3)C(C)C)CC1 (stereo unspecified)	56*	-3	-0.18	-15	0	·
CCCc1cc(-c2nc(-c3ccc(Br)cc3)cs2)ccn1	9	69*	·	-12	-1	-5
CCn1c(CSc2nccn2C)nc2cc(C(=O)O)ccc21	51*	-6	-0.96	-20	1	-15
CC[C@@]1(O)C(=O)OCc2c1cc1n(c2=O)Cc2cc3c(N)cccc3nc2-1	·	·	1.1	·	·	·
CCOc1cc(/C=N/NC(=O)c2ccc(-c3csc(Nc4ccc(C)cc4)n3)cc2)ccc1OCC(=O)O	·	3	·	·	8.9*	·
Cc1cccc(NC(=O)CN(c2ccc(F)cc2)S(C)(=O)=O)c1	·	10	·	·	-1	·
O=S(=O)(Nc1nc2ccccc2[nH]1)c1ccccc1	12	0	-0.05	-22	1	1
CC(C)(C)NC(=O)C(c1ccco1)N(C(=O)Cn1nnc(-c2ccc(F)cc2)n1)c1ccccc1F (stereo unspecified)	17	63*	0.76	-45	2	-2
Cn1c(NC(=O)c2ccccc2)cc(=O)n(C)c1=O	2	9	-0.0081	-26	1	1
CSc1ccc(CN(C)CC(=O)Nc2ccc(C)cc2Br)cc1	9	62*	·	-9	1	-2
Cc1cc(C(=O)COC(=O)c2ccc[nH]c2=O)c(C)n1C	18	-10	·	-9	3	5
Cc1ccc(OCCSc2nc(NC(C)C)nc(NC(C)C)n2)cc1	0	72*	·	-54	1	11
COc1ccc(OC)c(NC(=O)COC(=O)CSc2ccc(Cl)cc2)c1	18*	3	·	-17	0	-8
Cc1cc2occ(CC(=O)NC3=NCCS3)c2cc1C(C)C	19	15	-0.85	-40	1	-5
O=C(Oc1cccnc1)c1ccc([N+](=O)[O-])cc1	6	1	·	-37	0	1
CCn1c(C)nc2cc(-c3nnc(-c4c(-c5ccccc5)noc4C)o3)ccc21	50*	21	6.6e-05	-10	1	-4
O=C(Nc1nccs1)c1cc(-c2ccccc2)nc2ccccc12	40*	31	·	-21	5	-5
SMILES	Measles CPE	WT yeast gro inh	DAT uptake mod	Yeast growth inh	RAM network inh	Yeast life ext
O=c1c2ccccc2nnn1Cc1cccc2ccccc12	·	30	·	·	1	·
COC(=O)C1=NN(c2ccc(Cl)cc2)C2C(=O)N(c3ccccc3OC)C(=O)C12 (stereo unspecified)	16	19	·	-20	1	6
Cc1cc(N/N=C/c2ccccc2)nc(NCc2ccccc2)n1	18	62*	·	-33	0	-3
O=C1CC(SCc2nc3ccccc3[nH]2)C(=O)N1c1cccc(F)c1 (stereo unspecified)	19	76*	·	-23	1	-11
N#Cc1ccccc1NC(=O)COC(=O)CSc1nc2ccccc2o1	2	-20	-0.39	-5	2	-7
CCCc1cc(=O)[nH]c(SCC(=O)Nc2ccc(C)cc2)n1	·	-15	·	·	8.5*	·
O=C(C[n+]1cccc(/C=N/O)c1)N1CCCc2ccccc21	·	-8	·	·	1	·
Cc1oc(-c2nc3ccccc3n2C)cc1C(=O)c1ccccc1	5	48	-0.039	-20	0	-5
COC(=O)c1cc2ccc(OC)c(OC)c2c(=O)s1	24*	-6	-1.2	33	1	-8
Cc1ccc(N(CCC(=O)O)S(=O)(=O)c2ccccc2)cc1	6	25	·	-14	1	-1
Cc1cc(N/N=C2\CC(C)CC(C)(C)C2)nc2ccccc12 (stereo unspecified)	·	76*	·	·	1	·
CC(O)CNc1nc2c(c(=O)n(C)c(=O)n2C)n1Cc1cccc(C(F)(F)F)c1 (stereo unspecified)	2	8	1.8*	-20	1	-5
CCC(=O)NC1(C(F)(F)F)C(=O)Nc2c1c(=O)n(C)c(=O)n2C (stereo unspecified)	18	-8	0.47	35	1	-4
CSc1nc(N2CCN(c3ccccc3Cl)CC2)c2ccccc2n1	·	63*	·	·	1	·
COC(=O)C(C(C)=O)C1=C/C(=N\S(=O)(=O)c2ccc(C)cc2)c2ccccc2C1=O (stereo unspecified)	12	10	-0.079	-39	1	8
COC(=O)c1ccc(C(=O)OC)c(NC(=O)COC(=O)c2ccc(OC)c(OC)c2OC)c1	15	-9	·	-22	11*	11
Cn1cnnc1SC1c2cccc3cccc(c23)C1NS(=O)(=O)c1ccccc1 (stereo unspecified)	15	-5	·	-35	3	2
CC(C)=CCN1CCN(Cc2ccc3nsnc3c2)CC1CCO (stereo unspecified)	·	11	·	·	2	·
CC1CCCN(c2c([N+](=O)[O-])c(=O)oc3ccccc23)C1 (stereo unspecified)	5	1	-2.7*	-38	1	4
CCOC(=O)C1CCN(C(=O)Cc2ccc(OC)c(OC)c2)CC1	10	72*	-0.033	1	0	-9
